Test results reported in ChEMBL document CHEMBL4513216, “Probing the Open Global Health Chemical Diversity Library for Multistage-Active Starting Points for Next-Generation Antimalarials” (ACS Infect Dis, 2020).

Assay: Toxicity liver stage against HepG2, at 10uM
Type: cell-based
Design: test concentration 10 uM, cell line HepG2-A16-CD81EGFP
Settings: human, HepG2-A16-CD81EGFP cells; read-out: INHIBITION
Summary of the method: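 Uninfected HepG2-A16-CD81EGFP cells, 3 × 10^3 per well, 1536-well, plated on prespotted compound at 10 μM final, parasite-free screening media added to match infected plates; puromycin 10 μM positive, DMSO 0.5% negative; run in parallel with 48 h PbLuc assay at 37 °C, 5% CO2; viability by CellTiter-Glo luminescence, normalized to controls.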

| SMILES | cytotoxicity at 10 µM [%] |
| --- | --- |
| Cn1c(CCNC(=O)C2CCCN(C3CCOCC3)C2)n[nH]c1=O (stereo unspecified) | 2.12 |
| O=C(NCCC1CCCCO1)c1cc(COc2ccccc2F)[nH]n1 (stereo unspecified) | 6.57 |
| CN(Cc1ncnn1C1Cc2ccccc2C1)C1CCS(=O)(=O)C1 (stereo unspecified) | -2.14 |
| Cc1nc(CC(C)C)cc(C(=O)N2C[C@@H](CN(C)C)[C@@H](CO)C2)n1 | 0.868 |
| Cc1ncsc1CCN(C)C(=O)c1c(O)cccc1O | 0.417 |
| CN(CCNC(=O)c1cnc(-c2ccncc2)nc1)S(C)(=O)=O | 5.23 |
| CSc1cccc(CN(C)C(=O)Cn2ncc(N3CCCC3)cc2=O)c1 | -2.01 |
| O=C(N1CCC(OCc2ccccn2)CC1)C1(c2ccc(F)cc2)CC1 | 0.178 |
| C[C@@H]1CN(c2cccnn2)CC[C@@]1(O)C1CCOCC1 | 2.72 |
| O=C(O)[C@@H]1CN(C2CCOCC2)C[C@H]1C1CC1 | -160 |
| COc1cc(-n2cc(CCO)cn2)ccc1NC(C)=O | 9.81 |
| Cn1c(CN2CCCCC2)nnc1C1CCN(c2nccc(N)n2)CC1 | -7.98 |
| COc1ccc(Oc2cccc(C#N)n2)cc1CN1CCCC1 | -1.86 |
| Cc1cccc(C(=O)N2CCCCC2c2ccc(CN(C)C)cc2)n1 (stereo unspecified) | -19.5 |
| O=S1(=O)C[C@@H]2[C@H](C1)N(Cc1cc(Cl)cc(Cl)c1)CCN2CC1CC1 | 27.6 |
| CC1CCCCN1Cc1ccc(-c2ccccc2C(=O)O)cc1 (stereo unspecified) | 6.74 |
| COc1cc(CNC(C)Cn2cccn2)cc(OC)c1 (stereo unspecified) | 0.681 |
| COc1ccc(CNCC2CNc3ccnn3C2)cn1 (stereo unspecified) | -3.84 |
| CCn1cnnc1C1CCN(C(=O)c2ccc(Cl)cc2OC)CC1 | -1.94 |

| SMILES | cytotoxicity at 10 µM [%] |
| --- | --- |
| COCCN1CCC(NCc2c(F)cccc2F)C1 (stereo unspecified) | -5.95 |
| CCC(O)CN1CCN(C(=O)CCc2c(C)noc2Cl)CC1 (stereo unspecified) | -8.89 |
| Cc1noc(NC(=O)c2ccc(F)cc2)n1 | -0.481 |
| Cc1noc(C)c1CN(C)C(=O)c1ccc(O)nc1 | -9.71 |
| CC(NC(=O)NCc1ccccc1F)(C(=O)O)c1ccco1 (stereo unspecified) | -5.64 |
| Cc1cccc(OCCN2CCC(c3ccnn3CCO)CC2)c1 | -4.87 |
| O=C(c1cc[nH]n1)N1CCCC(c2cc(C(F)(F)F)[nH]n2)C1 (stereo unspecified) | -6.97 |
| Cc1cc(F)ccc1NS(=O)(=O)c1cc2c(c(C(=O)O)c1)OCCO2 | -6.56 |
| Cn1ccnc1CN1CCCN(C(=O)c2ccc3[nH]nnc3c2)CC1 | -8.53 |
| CCCN1CCC(CNC(=O)C2(c3cc(C)cc(C)c3)CCC2)C1 (stereo unspecified) | -0.185 |
| O=C(C1CCN(Cc2nc(-c3ccco3)no2)CC1)N1CCCC1 | -3.4 |
| O=C(c1sccc1Br)N(Cc1cccnc1)C1CC1 | -4.07 |
| Cc1cc(NC(=O)NCC(O)COc2ccccc2)n(C)n1 (stereo unspecified) | -3.19 |
| O=C(c1ccnc(-n2ccnc2)c1)N1CCCC(n2ccnc2)C1 (stereo unspecified) | 0.956 |
| COCCCN(CCOC)Cc1nc2c(cnn2C)c(=O)[nH]1 | -5.72 |
| Cc1nn(C)c(Cl)c1C1CCCN1C(=O)c1ccc[nH]1 (stereo unspecified) | -8.57 |
| c1ncn(CC2CN(CC3CCCCC3)CCO2)n1 (stereo unspecified) | -14.8 |
| Cn1nc(C(=O)N2CCCC(n3cncn3)C2)ccc1=O (stereo unspecified) | -17.4 |
| Cc1nccn1C1CCCN(C(=O)c2ccc(N3CCCC3)nn2)C1 (stereo unspecified) | -11.2 |

| SMILES | cytotoxicity at 10 µM [%] |
| --- | --- |
| Cc1ncc2c(n1)CN(CC(=O)Nc1ccncc1)CC2 | -8.7 |
| Cn1ncc2c(=O)[nH]c(CN3CCCC3CC3CCCCC3)nc21 (stereo unspecified) | -2.41 |
| CCc1nnc(CN2CCCC(c3cc(C(F)(F)F)[nH]n3)C2)o1 (stereo unspecified) | 6.88 |
| CSc1ccsc1C(=O)N1CCN(CC(C)(C)O)CC1 | -3.22 |
| CCOCC(O)CN1CCN(C(=O)CC(C)C)CC1 (stereo unspecified) | -6.98 |
| Cc1cnn(CCC(=O)N2CCCC(c3cc(C(N)=O)[nH]n3)C2)c1 (stereo unspecified) | -7.32 |
| Cc1cnn(CC2CCCCN2C(=O)c2ccnc(N(C)C)c2)c1 (stereo unspecified) | 3.3 |
| CCCNCc1ccc(OCc2ccc3c(c2)OCCO3)cc1 | 3.49 |
| CC(C)[C@H](N)c1nnc(SCC(=O)Nc2ccc(Br)cc2)o1 | -5.15 |
| O=C(NCc1ccco1)[C@H]1COC[C@H]2CN(Cc3ccoc3)C[C@H]21 | -70.4 |
| Cc1nc(C)n(CC2CN(Cc3cccnc3)Cc3nccn3C2)n1 (stereo unspecified) | -141 |
| O=C(C1CCOC1)N1CCC2(CC1)CN(c1ncccn1)CCO2 (stereo unspecified) | -73.2 |
| Cc1ccccc1N1CC2(CCN(Cc3nccn3C)C2)CC1=O (stereo unspecified) | -81.3 |
| CC(C)(C)c1cc(=O)[nH]c(C2(N)CCCCC2)n1 | 16.5 |
| CN(C)C(=O)CN1C[C@H]2CC[C@@H](C1)N(C(=O)Cc1ccccc1Cl)C2 | -11.2 |
| CNc1nc2cn(C3CC(C)(C)NC(C)(C)C3)c(=O)c-2c[nH]1 | 12 |
| Cc1cccc(-n2cc3[nH]c(=O)n(Cc4cccc(F)c4)n3c2=O)c1 | 1.79 |
| N#Cc1ccccc1CN1C[C@H]2CC[C@@H](C1)N(CC1CC1)C2=O | -11.4 |
